Compound activity deposited in PubChem by several laboratories.
TPT1 inhibitor: C. albicans TPT1 enzyme inhibition. recombinant caTPT1, FP RNA substrate dephosphorylation. hit rate 0.81% among 300,000. inhibition, % at 5 µM;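 active = inhibition above the mean of all tested compounds plus 3 SD, set per screening campaign, cut at about 24% in these data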;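 also: plate controls were DMSO alone for no effect and ferristatin control at 100 nM for full effect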
Rpn11 inh: inhibitors of human proteasome Rpn11; O00487; hit rate 0.59% among 360,000; inhibition, % at 20 µM; human 26S proteasome, Ub4-pepOG fluorescence polarization; 20S core pre-blocked with epoxomicin;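 active = inhibition at 20 µM, scaled to each plate's controls, above about 33%, limit read from the data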
Target sequence (O00487 whole entry, looked up): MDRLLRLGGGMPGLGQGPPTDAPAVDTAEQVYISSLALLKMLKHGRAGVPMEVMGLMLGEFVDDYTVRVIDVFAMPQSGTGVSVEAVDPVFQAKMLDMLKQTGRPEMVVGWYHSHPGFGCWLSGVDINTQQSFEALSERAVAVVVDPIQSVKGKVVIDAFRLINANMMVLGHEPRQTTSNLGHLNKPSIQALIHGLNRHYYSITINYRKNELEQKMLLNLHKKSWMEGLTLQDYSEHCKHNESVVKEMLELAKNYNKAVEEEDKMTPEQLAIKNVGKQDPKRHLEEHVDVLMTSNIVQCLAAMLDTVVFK
CSN inh: inhibitors of human CSN-mediated cullin deneddylation; inhibition, % at 12.5 µM; AID 651999; Purified CSN, SCF-Nedd8-OG deneddylation, fluorescence polarization; Q92905; hit rate 0.38% among 360,000;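 active = pattern-corrected inhibition above about 35%, with an unprinted fluorescence ratio check between 0.5 and 1.5, limit read from the data, passing the limit was not always enough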;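 also: 0% = enzyme with substrate and 100% = substrate without enzyme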
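Assay system: purified human Csn5 enzyme expressed in HEK293T cells; Input: 0.24 nM Csn5 enzyme, final concentration; Reagent: 10 nM SCFSkp2-Nedd8OG; Compound dosing: 12.5 µM single point; Times: reaction 90 min, room temperature; Technique: fluorescence polarization readout.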
HNF4A DNA FP: change in binding of human HNF4 alpha to DNA; hit rate 0.3% among 360,000; AID 1224865; P41235; activity change, % at 10 µM; HNF4a-FITC DNA binding, fluorescence polarization, 1 h; in the data active = activity change above about 30%, passing the limit was not always enough
caTPT1 confirm: confirmation of Candida albicans TPT1 inhibitors | inhibition, % at 5 µM | hit rate 74% among 2,400 | recombinant caTPT1, fluorescence polarization, RNase T1 coupled | shares compounds with TPT1 inhibitor;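 active = inhibition above the primary screen limit, the mean inhibition of all tested compounds plus 3 SD, cut at about 25% in these data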
RNase T1 inh: counter-screen for TPT1 inhibitors: inhibitors of Aspergillus oryzae RNase T1. shares compounds with TPT1 inhibitor. RNase T1 cleavage, fluorescence polarization, 1536-well. inhibition, % at 5 µM. hit rate 83% among 2,400. AID 2153;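 active = inhibition above the solvent-only control well mean plus 3 SD, limit set per screening run, cut at about 23% in these data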;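 also: plate controls were DMSO wells with enzyme for no effect and wells without RNase T1 for full effect; inhibitors block cleavage so intact labeled substrate keeps polarization high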
Target sequence (P00651 whole entry, looked up): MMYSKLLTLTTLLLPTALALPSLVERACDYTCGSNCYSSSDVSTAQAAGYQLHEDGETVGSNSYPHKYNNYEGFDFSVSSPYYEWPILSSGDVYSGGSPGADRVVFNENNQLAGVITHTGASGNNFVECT
Starred values were filed as active, the others as inactive; . = not tested or not shown. Hits are enriched below; roughly 1.5% of the tested compounds scored in any of these assays.

SMILES	TPT1 inhibitor	Rpn11 inh	CSN inh	HNF4A DNA FP	caTPT1 confirm	RNase T1 inh
COc1ccc(CN2C(=O)CC(=O)NC2=O)cc1	24*	12	0	10	18	24*
CCCCN1C(=O)NC(=O)/C(=C/c2cnc(SC)nc2)C1=O	8	1	0	-1	.	.
Cc1ccc(N2C(=O)NC(=O)/C(=C\C=C\c3ccco3)C2=O)cc1	43*	38	34	9	34*	54*
COc1ccc2[nH]c3c(c2c1)CCN=C3C	33*	18	6	14	13	18
O=C1Nc2cc(C(=O)N3CCC4(CC3)OCCO4)ccc2NC1CSCc1cccc(F)c1 (configuration not stated)	61*	.	.	.	96*	101*
Oc1ccc2c3c1O[C@H]1c4[nH]c5ccccc5c4C[C@@]4(O)[C@@H](C2)N(CC2CC2)CC[C@]314	2	-6	-3	4	.	.
Cc1cc(/C=C2\C(=O)NC(=O)N(Cc3ccco3)C2=O)c(C)n1-c1ccc(C(=O)O)cc1	25*	38	11	-11	8	10
COc1ccc2[nH]cc(CCN)c2c1	5	7	2	4	.	.
CCn1c(O)c(C=Nc2cc(Cl)ccc2Cl)c(=O)n(CC)c1=O	5	4	-2	5	.	.
O=C1NC(=S)N(c2ccc(Cl)cc2)C(=O)/C1=C/N1CCN(C(=O)c2ccco2)CC1	39*	.	43*	16	29*	41*
CS(=O)(=O)c1ccc(C(=O)N2CCC(C(=O)O)(c3ccccc3)CC2)cc1	-7	-3	-6	3	.	.
CN(C)/C=C1/C(=O)NC(=O)N(CCNc2ncc(C(F)(F)F)cc2Cl)C1=O	29*	34	9	17	24	34*
N=Cc1c(O)n(-c2ccccc2)c(=O)n(-c2ccccc2)c1=O	1	4	2	2	.	.
O=C(/C=C/c1c[nH]c2ccccc12)c1c(O)n(CCc2ccccc2)c(=O)[nH]c1=O	169*	.	-75	-96	177*	162*
COC(=O)C1=C(c2cccc(OC)c2OC)C[C@@H]2CC[C@H]1N2C(=O)N1CCC(C)CC1	2	8	1	1	.	.
O=C1NC(=O)C(=Cc2ccc(-c3ccc(F)cc3O)o2)C(=O)N1	25*	6	-2	-1	42*	63*
Cc1cc(/C=C2\C(=O)NC(=O)N(Cc3ccccc3Cl)C2=O)c(C)n1-c1ccc(C(=O)O)cc1	60*	.	20	-17	17	24*
CSCc1nnc2n1-c1ccc(Cl)cc1C(c1ccccc1)=NC2	5	-6	3	-2	.	.
COc1cc(OC)c(OC)cc1CNCCc1ccc2c(c1)OCO2	0	3	0	1	.	.
CCOc1ccc(-n2c(O)c(/C=C3\C=Nc4ccccc43)c(=O)[nH]c2=O)cc1	23	36	-1	-8	.	.
C=C1C2C[C@@]3([C@@H]1O)[C@@H](C[C@@H]2O)[C@@]12C4[C@@H]3C[C@@H]1[C@@](C)(CC[C@@H]2O)CN4CC	0	-3	-3	3	.	.
CCc1ccc(N2C(=O)NC(=O)/C(=C/c3ccsc3)C2=O)cc1	28*	.	.	.	17	24*
Cc1cccc(N2C(=O)NC(=O)/C(=C\c3cccn3-c3ccc(Cl)cc3)C2=O)c1	6	10	2	-11	.	.
CCN(CCO)c1ccc(N=Cc2c(O)n(C)c(=S)[nH]c2=O)cc1	57*	.	25	2	86*	94*
COc1ccc(OC)c(-n2c(O)c(/C=C3\C=Nc4ccccc43)c(=O)[nH]c2=O)c1	15	20	5	1	.	.
SMILES	TPT1 inhibitor	Rpn11 inh	CSN inh	HNF4A DNA FP	caTPT1 confirm	RNase T1 inh
CCN(CC)c1ccc(N=Cc2c(O)n(CCc3ccc(OC)c(OC)c3)c(=O)[nH]c2=O)cc1	43*	.	-2	12	80*	93*
O[C@@H]1CCCN2CCc3c([nH]c4ccccc34)[C@H]12	30*	3	5	2	14	23*
CSc1ncc(/C=C2/C(=O)NC(=O)N(C3CCCCC3)C2=O)cn1	32*	7	6	3	32*	43*
Cn1cc(NC(=O)CCl)cn1	2	-5	1	1	.	.
Cc1ccc(N2C(=O)NC(=O)/C(=C\c3ccoc3)C2=O)cc1	133*	38	58*	19	27*	37*
COc1cc2c(cc1OC)C1[C@H]3C(=CC[C@H]1OC2O)CCN3C (some centres not stated)	.	-3	-2	-7	.	.
C=CCn1c(O)c(C=Nc2c(C)n(C)n(-c3ccccc3)c2=O)c(=O)[nH]c1=O	38*	20	5	5	18	24*
O=C(O)CCn1cc(C=C2C(=O)NC(=O)NC2=O)c(-c2cc3ccccc3oc2=O)n1	2	-5	4	-7	.	.
CN1C(=O)C2C[C@@]3(Br)c4ccccc4N(OOSc4ccccc4)[C@H]3N2C(=O)[C@@H]1Cc1ccccc1 (some centres not stated)	-1	-1	1	3	.	.
CCCCCn1c(NC(=O)c2ccco2)c(C(=O)OCC)c2nc3ccccc3nc21	36*	16	30	10	31*	43*
c1cc2c(cc1N1CCCCC1)C1CC2CCN1 (configuration not stated)	.	0	0	6	.	.
C=CCn1c(=O)c(C=Nc2cccnc2Cl)c(O)n(CCCC)c1=O	44*	23	29	8	13	23*
Cc1cccc(N2C(=O)NC(=O)/C(=C/c3ccc([N+](=O)[O-])o3)C2=O)c1	28*	.	.	.	17	18
O=C(N/N=C/c1c(O)n(-c2ccccc2)c(=O)[nH]c1=O)c1ccncc1	16	14	11	7	.	.
CCN(CC)c1ccc(/C=N/c2sc3c(c2C#N)C2CCN3CC2)c(O)c1	161*	.	-3	120	146*	133*
O=C(c1ccc2c(c1)N(Cc1ccccc1)CCS2)N1CCC2(CC1)OCCO2	2	-3	2	-1	.	.
CCn1c(O)c(C=Nc2ccc(S(N)(=O)=O)cc2)c(=O)[nH]c1=S	7	28	11	5	.	.
Cc1cc(/C=C2\C(=O)NC(=O)N(Cc3ccccc3)C2=O)c(C)n1-c1ccc(Cl)c(C(=O)O)c1	16	38	57	-45	.	.
CCn1c(O)c(C=Nc2ccc(S(N)(=O)=O)cc2)c(=O)n(CC)c1=S	20	.	-5	6	.	.
COc1ccc2c3c1O[C@H]1C(=O)CC[C@H]4[C@@H](C2)N(C)CC[C@]314	.	3	-3	0	.	.
Cc1ccc(OCCn2cccc2/C=C2/C(=O)NC(=O)N(Cc3ccco3)C2=O)cc1	25*	8	29	-8	41*	27*
COc1ccc(CN2CCN(Cc3ccccc3F)CC2)cc1	0	-2	-3	0	.	.
COc1cc(/C=C2\C(=O)NC(=O)N(c3ccccc3)C2=O)cc(OC)c1O	51*	0	3	-1	4	11
